Source: PubChem
Only some compounds are listed: those with a hit (about 3.4% of all), similar ones and a draw of the others.
TMEM16A inh: mouse TMEM16A channel inhibition, primary screen. Q8BHY3. HEK293 TMEM16A/YFP iodide influx fluorescence, ionomycin. normalized B-score (activity score, 25-100; higher = stronger inhibition) at 10 µM. actives 1.2% (n = 310,000);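 active = ratio plate-corrected score three or more library SD toward inhibition, starting fluorescence score within five deviations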;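 also: score derived from kinetic fluorescence span divided by baseline fluorescence per well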
beta cell repl: induces beta-cell replication in MIN6 cells; proliferation, % at 10 µM; actives 0.29% (n = 330,000); MIN6 cells proliferation, ATPlite luminescence, 48 h; cells starved in 0.2% serum; 100% = growth in 10% serum;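 active = compounds whose signal lies at least 3.5 SD above the mean of all wells on their plate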;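 also: 0% = DMSO-treated cells in low-serum medium and 100% = 10% serum control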
MC4R ag barr: human MC4R agonism via beta-arrestin; P32245; U2OS MC4R beta-arrestin complementation, luminescence; percent of melanotan II response, DMSO zero; activation, % at 8.9 µM; actives 0.98% (n = 360,000); AID 540308;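 active = activation above a per-plate cutoff, the mean activation of sample wells on that plate plus 3 SD, cut at about 8% in these data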
m5-HT2A agonist: agonists of mouse serotonin 5-HT2A receptor (HTR2A); P35363; CHO-K1 mHTR2A beta-arrestin complementation, luminescence; percent of 30 µM serotonin response; activation, % at 7.6 µM; actives 0.66% (n = 360,000);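 active = activation above a run cutoff, the mean activation of all tested compounds plus 3 SD, cut at about 14% in these data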;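 also: 0% = plate median of compound wells and 100% = 30 µM serotonin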
MC4R antag cAMP: antagonists of human melanocortin 4 receptor (MC4R); actives 0.48% (n = 360,000); P32245; inhibition, % at 6.5 µM; MC4R-expressing cells, MTII-stimulated cAMP, LANCE TR-FRET;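 active = inhibition above its plate's cutoff, the mean of tested wells on that plate plus 3 SD, cut at about 29% in these data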;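 also: 0% = Melanotan II alone and 100% = Melanotan II plus saturating MCL0020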
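Material: human MC4R-expressing U2OS cells. Probe or stimulus: Melanotan II challenge. Dosing: 6.5 µM single dose. Times: 30-min compound, 1-h challenge, 1-h detection, room temperature. Technique: TR-FRET with Eu-cAMP and labeled anti-cAMP, 671 nm. Replication: singlicate.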
TMEM16A act: activates or potentiates the mouse TMEM16A chloride channel | Q8BHY3 | HEK293 TMEM16A/YFP-H148Q/I152L, iodide quench fluorescence; active compounds read low | B-score at 10 µM | actives 0.3% (n = 340,000);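 active = fluorescence-ratio B-score plate-corrected deviation score at least 3 library SD below zero, with starting fluorescence score within 5 deviations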;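 also: channel opened by trigger with iodide after compound preincubation; score built on the fluorescence ratio of max minus min over baseline; more negative score means more quench and so TMEM16A activation or potentiation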
MOR ag counter: activates human mu opioid receptor in HTR2A counterscreen; shares compounds with m5-HT2A agonist; U2OS OPRM1 beta-arrestin PathHunter, luminescence; DMSO 0%, DAMGO 9.3 µM 100%; activation, % at 9.3 µM; actives 5.3% (n = 2,300); AID 624380;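 active = mean activation above the mean of DMSO-only wells plus 3 SD, cut at about 0.5% in these data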
Target sequence (P35372 whole entry, looked up): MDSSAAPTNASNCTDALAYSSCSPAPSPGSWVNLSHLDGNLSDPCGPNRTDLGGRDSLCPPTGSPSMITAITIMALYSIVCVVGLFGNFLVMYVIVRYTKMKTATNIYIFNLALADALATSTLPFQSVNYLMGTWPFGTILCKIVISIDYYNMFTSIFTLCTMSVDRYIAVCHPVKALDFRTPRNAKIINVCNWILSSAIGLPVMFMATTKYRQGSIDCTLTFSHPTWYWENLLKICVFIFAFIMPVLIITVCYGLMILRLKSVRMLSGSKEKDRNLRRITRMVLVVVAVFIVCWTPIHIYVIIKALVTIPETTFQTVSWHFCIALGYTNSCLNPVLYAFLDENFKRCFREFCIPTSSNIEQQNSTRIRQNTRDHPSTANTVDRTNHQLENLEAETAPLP
HTR2A ag conf: mouse HTR2A agonism confirmed; shares compounds with m5-HT2A agonist; CHO-K1 PathHunter beta-arrestin recruitment, luminescence; DMSO 0%, 30 µM serotonin 100%; activation, % at 7.6 µM; actives 19% (n = 2,300); AID 624381;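 active = mean activation across triplicates above the hit threshold derived in the original primary screen, cut at about 15% in these data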
Active calls of the source: *; i = inactive; nt = no result given.

SMILES | TMEM16A inh | beta cell repl | MC4R ag barr | m5-HT2A agonist | MC4R antag cAMP | TMEM16A act | MOR ag counter | HTR2A ag conf
CCc1nnc(NS(=O)(=O)c2ccc(NC(=O)CCC(=O)O)cc2)s1 | i | 1 | -1 | 15* | -1 | i | -1 | -4
Cc1sc2ncnc(N3CCC(C(=O)Nc4nnc(SCc5ccccc5F)s4)CC3)c2c1C | i | -2 | 0 | 0 | 10 | i | nt | nt
CC(=O)c1ccccc1OCC(O)Cn1ccnc1 (centres undefined) | i | 3 | 1 | 21* | 2 | i | -1 | -3
c1ccc(-c2csc(-c3ccncc3)n2)cc1 | i | 0 | 1 | 0 | -4 | i | nt | nt
CCOC(=O)c1ccc(NC(=O)CCS(=O)(=O)Cc2ccccc2)cc1 | i | -1 | 4 | 15* | -4 | i | 0 | 13
COC(=O)C1=C(Nc2ccccc2NC(=O)c2ccccc2C(=O)O)CSC1 | i | 0 | -1 | 1 | -5 | i | nt | nt
CN1CCc2cccc3c2C1Cc1ccc(O)c(O)c1-3 (centres undefined) | i | -8 | 0 | 44* | -5 | i | 0.6* | 135*
COC(=O)c1ccc(NC(=O)COc2coc(CN3CCc4ccccc43)cc2=O)cc1 | i | 2 | -4 | 5 | -1 | i | nt | nt
Cc1cccc(C)c1NC(=O)CNC(=O)c1cccc(S(=O)(=O)NCc2cccs2)c1 | nt | -4 | 0 | -8 | 3 | i | nt | nt
CCN(CC(=O)Nc1ccc(C)c(S(=O)(=O)N2CCOCC2)c1)Cc1ccccc1 | i | -5 | -1 | 9 | 1 | i | nt | nt
Cc1ccc(-c2nc(CSCC(=O)N3CCOCC3)c(C)o2)cc1 | i | 0 | -2 | -7 | 10 | i | nt | nt
CCOC(=O)c1cc(-c2csc(-c3ccc(C(C)(C)C)cc3)n2)on1 | i | -1 | 0 | 2 | 14 | i | nt | nt
O=C(NCc1ccccc1)c1cccc(S(=O)(=O)N2CCOCC2)c1 | i | -2 | -3 | -5 | 4 | i | nt | nt
C/C(=C\C(=O)c1ncc(C(F)(F)F)cc1Cl)N(C)C | i | -4 | -1 | 21* | 2 | i | -1 | -6
CC1CCCC(NC(=O)COC(=O)COc2ccc(Br)cc2)C1C (centres undefined) | nt | -3 | 5 | 7 | 13 | i | nt | nt
O=C(NCc1ccccc1)c1cc(C2COCCN2C(=O)OCCF)on1 (centres undefined) | nt | nt | 0 | -1 | 14 | nt | nt | nt
Cc1nc2ncnn2c(C)c1CCC(=O)NCCCN1CCN(c2cccc(Cl)c2)CC1 | i | 0 | -1 | 24* | 14 | i | 0.9* | 80*
CCOC(=O)c1sc(NC(=O)CSc2nc(C)cc(-c3ccccc3)n2)c(C#N)c1C | i | -4 | -2 | 4 | 7 | i | nt | nt
N#Cc1ccc(OCC(O)CN2CCN(CC(O)COc3ccc(C#N)cc3)CC2)cc1 (centres undefined) | i | 1 | -3 | -2 | 6 | i | nt | nt
COc1ccc(C(=O)CSc2nc(C)cc(C)n2)cc1C | i | -3 | 0 | 0 | -1 | i | nt | nt
O=C1CSC(c2ccncc2)N1Cc1ccccc1 (centres undefined) | i | 6 | -1 | 2 | -2 | i | nt | nt
CN1CCN(S(=O)(=O)c2cccc(C(=O)Nc3cc(C(N)=O)cc(C(N)=O)c3)c2)CC1 | i | -2 | -1 | 16* | 14 | i | 0 | -1
COc1ccc(-c2cc(C)no2)cc1S(=O)(=O)NCCCN1CCN(c2ccccc2)CC1 | i | -4 | -1 | 17* | -5 | i | 0 | 26*
CN(C(=O)c1cccc(NC(=O)Cc2ccc(NC(=O)C3CCCN(C(=O)CCc4ccccc4)C3)cc2)c1)C1CC1 (centres undefined) | nt | nt | 0 | 16* | 0 | nt | 1.1* | -1
C=CCN(c1ccccc1)S(=O)(=O)c1ccc2c(c1)NC(=O)C(C)C(=O)N2 (centres undefined) | i | -4 | 0 | -4 | 12 | i | nt | nt
SMILES | TMEM16A inh | beta cell repl | MC4R ag barr | m5-HT2A agonist | MC4R antag cAMP | TMEM16A act | MOR ag counter | HTR2A ag conf
CCOC(=O)C1CCN(Cc2cnc(Oc3ccc(C(C)(C)C)cc3)s2)CC1 | i | -5 | -2 | 19* | 10 | i | 0 | 39*
Cc1cc(C)c(OCC(=O)OCC(=O)N2CCN(C(=O)c3ccco3)CC2)c(C)c1 | i | -4 | -2 | 19* | 5 | i | 0 | -5
COc1ccc(NC(=O)CSc2nc3ccccc3c(=O)n2CCCN2CCC(C)CC2)c(OC)c1 | i | -6 | -3 | 61* | 4 | i | -1 | 18*
COc1cc(NC(=O)CCc2nnc3ccc(N4CCCCC4)nn23)cc(OC)c1OC | i | -2 | 0 | 16* | 24 | i | -1 | -5
COC(=O)C1=CN(Cc2ccc(OC)c(OC)c2)C=C(C(=O)OC)C1c1ccccc1F | i | 1 | -1 | 17* | 1 | i | -1 | 3
COc1ccc(Cc2nc(C(=O)NCc3ccccc3OC)cs2)cc1 | i | -1 | 2 | 3 | 5 | i | nt | nt
O=c1[nH]c(C(Cl)Cl)nc2sc3c(c12)CCN(Cc1ccccc1)C3 | i | nt | -1 | 0 | 4 | i | nt | nt
Cc1cc(C)c(OCCCNCc2ccccc2)c(Br)c1 | i | -4 | 6 | 20* | -7 | i | 0 | 4
CN(c1ccc(OCc2nnc(-c3ccccc3)o2)cc1)S(=O)(=O)c1ccccc1 | i | -1 | 2 | 1 | -2 | i | nt | nt
COc1cc(/C=C2\CCc3ccccc3C2=O)cc(OC)c1OC | i | -5 | -2 | 19* | 2 | i | -1 | -3
CCOC(=O)c1nn(-c2ccccc2)c2nc(-c3ccc(OC)cc3)c(C#N)c(=O)n12 | i | 0 | -2 | 19* | 16 | i | 0.6* | 8
O=C(Cn1sc2ccccc2c1=O)N1CCN(C(=O)c2ccco2)CC1 | i | 0 | -2 | 9 | 7 | i | nt | nt
